Data taken from ChEMBL document CHEMBL1136830, “Design and synthesis of dimeric HIV-1 integrase inhibitory peptides” (Bioorg Med Chem Lett, 2003).
pIC50: −log10 of the molar value. Starred links: 1 amine or outer side, 2 acyl side, 3 side chain; linkers in the order of their positions; H or OH if unused. Positions of bridges follow the written chain, without caps; N, C: chain ends. Non-standard residues stand in square brackets, D forms with d. Residues, ends and D or L forms follow the SMILES beside them. Chains are numbered I, II in the order given. X1 = O=C([C@@H](CC[*:3])N[*:1])[*:2]; CH2 = C([*:1])[*:2]

Key:
[1] = molecular target: T1, Human immunodeficiency virus type 1 integrase (Human immunodeficiency virus 1, UniProt Q7ZJM1); assay: In vitro inhibitory activity against HIV-1 integrase enzyme strand transfer process
In short: (§1)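 HIV-1 integrase (500 nM) pre-incubated with peptides for 20 min at room temperature in 50 mM MOPS pH 7.2, 7.5 mM NaCl, 7.5 mM MnCl2, 5% glycerol. The 3'-processing and strand-transfer reactions were then run by an earlier published method with these changes. IC50 values were reported for each step.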

[2] = molecular target: T1, Human immunodeficiency virus type 1 integrase; assay: In vitro inhibitory activity against HIV-1 integrase enzyme 3'-end processing; in short: as §1

T1 sequence (Q7ZJM1 whole entry): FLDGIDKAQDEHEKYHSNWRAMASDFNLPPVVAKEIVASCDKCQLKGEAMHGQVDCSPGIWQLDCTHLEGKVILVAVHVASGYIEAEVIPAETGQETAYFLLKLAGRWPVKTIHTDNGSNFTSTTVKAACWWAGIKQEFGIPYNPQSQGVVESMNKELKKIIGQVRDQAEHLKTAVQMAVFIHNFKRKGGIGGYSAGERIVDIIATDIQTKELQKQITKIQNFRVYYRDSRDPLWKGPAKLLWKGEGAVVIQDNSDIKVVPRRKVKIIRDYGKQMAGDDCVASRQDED

Row | Compound | pIC50 [1] | pIC50 [2]
1 | NCCCC[C@H](NC(=O)[C@H](CSC[C@H](NC(=O)[C@@H](N)Cc1c[nH]cn1)C(=O)N[C@@H](CCCCN)C(=O)N[C@@H](Cc1ccccc1)C(=O)N[C@@H](Cc1c[nH]c2ccccc12)C(=O)N[C@@H](Cc1c[nH]c2ccccc12)C(N)=O)NC(=O)[C@@H](N)Cc1c[nH]cn1)C(=O)N[C@@H](Cc1ccccc1)C(=O)N[C@@H](Cc1c[nH]c2ccccc12)C(=O)N[C@@H](Cc1c[nH]c2ccccc12)C(N)=O | 4.72 | 4.17
2 | NCCCC[C@H](NC(=O)[C@@H](CCSCC[C@@H](NC(=O)[C@@H](N)Cc1c[nH]cn1)C(=O)N[C@@H](CCCCN)C(=O)N[C@@H](Cc1ccccc1)C(=O)N[C@@H](Cc1c[nH]c2ccccc12)C(=O)N[C@@H](Cc1c[nH]c2ccccc12)C(N)=O)NC(=O)[C@@H](N)Cc1c[nH]cn1)C(=O)N[C@@H](Cc1ccccc1)C(=O)N[C@@H](Cc1c[nH]c2ccccc12)C(=O)N[C@@H](Cc1c[nH]c2ccccc12)C(N)=O | 4.20 | 4.23
3 | NCCCC[C@H](NC(=O)[C@H](CSSC[C@H](NC(=O)[C@@H](N)Cc1c[nH]cn1)C(=O)N[C@@H](CCCCN)C(=O)N[C@@H](Cc1ccccc1)C(=O)N[C@@H](Cc1c[nH]c2ccccc12)C(=O)N[C@@H](Cc1c[nH]c2ccccc12)C(N)=O)NC(=O)[C@@H](N)Cc1c[nH]cn1)C(=O)N[C@@H](Cc1ccccc1)C(=O)N[C@@H](Cc1c[nH]c2ccccc12)C(=O)N[C@@H](Cc1c[nH]c2ccccc12)C(N)=O (I: H-HCKFWW-NH2 / II: H-HCKFWW-NH2; disulfide I:2-II:2) | 4.24 | 4.09
4 | NCCCC[C@H](NC(=O)[C@H](CSCSC[C@H](NC(=O)[C@@H](N)Cc1c[nH]cn1)C(=O)N[C@@H](CCCCN)C(=O)N[C@@H](Cc1ccccc1)C(=O)N[C@@H](Cc1c[nH]c2ccccc12)C(=O)N[C@@H](Cc1c[nH]c2ccccc12)C(N)=O)NC(=O)[C@@H](N)Cc1c[nH]cn1)C(=O)N[C@@H](Cc1ccccc1)C(=O)N[C@@H](Cc1c[nH]c2ccccc12)C(=O)N[C@@H](Cc1c[nH]c2ccccc12)C(N)=O (I: H-HCKFWW-NH2 / II: H-HCKFWW-NH2; linker I:2-II:2 via CH2) | 5.19 | 5.28
5 | NCCCC[C@H](NC(=O)[C@H](CSCC[C@@H](NC(=O)[C@@H](N)Cc1c[nH]cn1)C(=O)N[C@@H](CCCCN)C(=O)N[C@@H](Cc1ccccc1)C(=O)N[C@@H](Cc1c[nH]c2ccccc12)C(=O)N[C@@H](Cc1c[nH]c2ccccc12)C(N)=O)NC(=O)[C@@H](N)Cc1c[nH]cn1)C(=O)N[C@@H](Cc1ccccc1)C(=O)N[C@@H](Cc1c[nH]c2ccccc12)C(=O)N[C@@H](Cc1c[nH]c2ccccc12)C(N)=O (I: H-H[X1]KFWW-NH2 / II: H-HCKFWW-NH2; thioether I:2-II:2) | 4.06 | 4.11
6 | H-HCKFWW-NH2 | 4.05 | 3.99
